KDM4C inh = inhibitors of GASC-1 (KDM4C) histone demethylase, primary screen, biochemical, single concentration HTS; GST-KDM4C 2-372, H3K9me3 peptide, LANCE TR-FRET; inhibition, % at 12.5 µM; actives 0.15% (n = 96,000);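 active means mean replicate inhibition above about 25%, with at least 55% of replicates also reaching it, limit read from the data, passing the limit was not always enough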
Target sequence (Q9H3R0 2-372 limits assumed): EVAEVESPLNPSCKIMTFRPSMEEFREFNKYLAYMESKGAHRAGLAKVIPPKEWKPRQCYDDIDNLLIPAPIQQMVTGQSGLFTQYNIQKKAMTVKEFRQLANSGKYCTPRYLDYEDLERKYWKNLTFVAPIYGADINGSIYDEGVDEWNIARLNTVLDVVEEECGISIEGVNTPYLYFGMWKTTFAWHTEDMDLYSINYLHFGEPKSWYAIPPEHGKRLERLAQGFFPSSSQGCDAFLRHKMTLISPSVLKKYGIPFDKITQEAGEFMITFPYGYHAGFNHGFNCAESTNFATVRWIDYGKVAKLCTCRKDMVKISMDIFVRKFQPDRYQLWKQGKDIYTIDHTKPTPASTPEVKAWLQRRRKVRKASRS
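Material: N-terminal GST-fused human GASC-1 (KDM4C) fragment, residues 2-372. Input: 10 nM enzyme. Incubation: enzyme reaction 30 min, then detection 60 min, both room temperature. Doses: one test concentration per compound. Read-out basis: inhibition from TR-FRET ratio decrease. Detection: LANCE TR-FRET, excitation 340 nm, emissions 618 and 671 nm.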
Pf Dd2 inh = P. falciparum Dd2 growth inhibitors, primary screen, SYBR Green fluorescence, single dose replicates; 72 h; active compounds read low; activity change, % at 10 µM; actives 2.3% (n = 94,000); in the data active means activity change below about -80%
IDH1 R132H inh = inhibitors of IDH1 R132H reductase, primary screen, biochemical, plate reader, single point; AID 624101, 2012; diaphorase/resazurin fluorescence, 60 min; actives 0.18% (n = 70,000); Isocitrate dehydrogenase [NADP] cytoplasmic (Homo sapiens), O75874; inhibition, % at 10 µM; in the data active means inhibition above about 34%;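 further: 0% = DMSO and 100% = no enzyme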
* hit, by the source's call. Shown is part of a subset that was picked to be rich in hits.

How did C[C@@H]1CN([C@@H](C)CO)C(=O)c2c(c3ccccc3n2C)-c2ccccc2CO[C@H]1CN(C)S(=O)(=O)c1ccc(C(F)(F)F)cc1 do in these assays?
Pf Dd2 inh: -89.3*

How did C[C@@H]1CCCCO[C@H](CN(C)S(=O)(=O)c2ccccc2)[C@H](C)CN([C@@H](C)CO)C(=O)c2cc(NC(=O)c3ccccc3)ccc2O1 do in these assays?
KDM4C inh: -0.8; Pf Dd2 inh: -55.8

Results for C[C@@H]1CN([C@@H](C)CO)C(=O)c2cc(NC(=O)Nc3ccc4c(c3)OCO4)ccc2O[C@@H](C)CCCCO[C@H]1CN(C)Cc1ccc(Cl)c(Cl)c1 ?
KDM4C inh: -1.6; Pf Dd2 inh: -59.1

Results for C[C@@H]1CCCCO[C@H](CN(C)C(=O)Nc2ccc(F)cc2)[C@H](C)CN([C@H](C)CO)C(=O)c2cc(NC(=O)Cc3ccccc3)ccc2O1 ?
KDM4C inh: 1.3; Pf Dd2 inh: -85.4*; IDH1 R132H inh: -18.6

How did CCNC(=O)C[C@H]1CC[C@H]2[C@@H](COc3ccc(NC(=O)c4ccc(C#N)cc4)cc3C(=O)N2C)O1 do in these assays?
KDM4C inh: -4.7; Pf Dd2 inh: 12.3

How did COc1ccc(-c2ccc3c(c2)[C@H]2[C@H](CCN2C(=O)C2CCCC2)[C@H](CO)N3C)cc1 do in these assays?
KDM4C inh: 6.6; Pf Dd2 inh: -84.9*

How did COc1ccc2c3c([nH]c2c1)[C@@H](CO)N(C(=O)C1CCCCC1)CC31CCN(Cc2nccs2)CC1 do in these assays?
KDM4C inh: 1.4; Pf Dd2 inh: -87.4*

How did COc1ccc(NC(=O)N(C)C[C@H]2OCCCC[C@H](C)Oc3ccc(NC(=O)Nc4cccc5ccccc45)cc3C(=O)N([C@@H](C)CO)C[C@H]2C)cc1 do in these assays?
KDM4C inh: -0.2; Pf Dd2 inh: -84.9*; IDH1 R132H inh: 0.4

How did COc1ccc(CN(C)C[C@H]2OCCCC[C@@H](C)Oc3ccc(NC(=O)Nc4cccc5ccccc45)cc3C(=O)N([C@H](C)CO)C[C@H]2C)cc1 do in these assays?
KDM4C inh: -3.4; Pf Dd2 inh: -86.7*; IDH1 R132H inh: -9.6

What do the screens show for `C[C@@H]1CCCCO[C@@H](CN(C)C(=O)Nc2cccc3ccccc23)[C@H](C)CN([C@H](C)CO)C(=O)c2cc(NC(=O)Nc3ccc4c(c3)OCO4)ccc2O1`?
KDM4C inh: -1.2; Pf Dd2 inh: -89.6*; IDH1 R132H inh: 3.6

Results for Cc1noc(C)c1NC(=O)N(C)C[C@H]1Oc2cc(C#CCN(C)C)ccc2S(=O)(=O)N([C@H](C)CO)C[C@@H]1C ?
KDM4C inh: 0.7; Pf Dd2 inh: 34.7; IDH1 R132H inh: 0.3

Results for C[C@@H]1CN([C@H](C)CO)C(=O)c2cc(NC(=O)Nc3cccc4ccccc34)ccc2O[C@H]1CN(C)C(=O)Nc1ccc(C(F)(F)F)cc1 ?
KDM4C inh: -2.0; Pf Dd2 inh: -12.6

How did C[C@H](CO)N1C[C@H](C)[C@H](CN(C)CC2CC2)Oc2ccc(NC(=O)Nc3cccc4ccccc34)cc2CC1=O do in these assays?
KDM4C inh: -0.1; Pf Dd2 inh: -89.2*; IDH1 R132H inh: -2.7

How did O=C(COc1ccc(Br)cc1Cl)NCc1cccnc1 do in these assays?
IDH1 R132H inh: 0.6

What do the screens show for `O=C(CC1CC1)N1CC2(C1)[C@H](c1ccccc1)[C@@H](CO)N2C(=O)C1CCOCC1`?
KDM4C inh: -0.3; Pf Dd2 inh: -1.3

How did Cc1cc(C)nc(SCC(=O)Nc2cccc(C(=O)O)c2)n1 do in these assays?
IDH1 R132H inh: 0.2

What do the screens show for `COc1ccc(-c2ccc3n(c2=O)C[C@@H]2[C@@H](CO)[C@H](C(=O)N(C)C)N(CC4CCCC4)[C@H]32)cc1`?
KDM4C inh: 8.9

Results for COc1ccc2c3c(n(C)c2c1)[C@@H](CO)N(C(=O)Nc1cccc(F)c1)CC31CN(Cc2nccs2)C1 ?
KDM4C inh: -0.8; Pf Dd2 inh: -85.3*

What do the screens show for `C[C@@H]1CCCCO[C@@H](CN(C)C(=O)Nc2ccc(C(F)(F)F)cc2)[C@H](C)CN([C@@H](C)CO)C(=O)c2cc(NC(=O)Cc3ccccc3)ccc2O1`?
KDM4C inh: 1.3; Pf Dd2 inh: -46.0

Results for C[C@@H]1CN([C@H](C)CO)C(=O)c2cc(C#CCc3ccccc3)cnc2O[C@@H]1CN(C)CC1CCOCC1 ?
KDM4C inh: -0.7; Pf Dd2 inh: -56.5; IDH1 R132H inh: -4.0

How did N#C[C@@H]1[C@@H](c2ccc(C#CC3CCCC3)cc2)[C@H](CO)N1S(=O)(=O)c1ccccc1 do in these assays?
KDM4C inh: -0.4; Pf Dd2 inh: -28.9

How did Cc1ccc(S(=O)(=O)Nc2ccc3c(c2)C(=O)N([C@@H](C)CO)C[C@@H](C)[C@@H](CN(C)C(=O)Nc2ccc4c(c2)OCO4)OCCCC[C@H](C)O3)cc1 do in these assays?
KDM4C inh: -0.4; Pf Dd2 inh: inconclusive

Results for CCC(=O)NC[C@@H]1[C@@H](c2ccccc2)[C@H](CO)N1C(=O)C1CCC1 ?
KDM4C inh: -1.8; Pf Dd2 inh: -7.9

Results for CCCNC(=O)Nc1ccc2c(c1)C(=O)N(C)C[C@H](OC)[C@@H](C)CN(C(=O)C1CCOCC1)[C@H](C)CO2 ?
KDM4C inh: 0.5; Pf Dd2 inh: -78.8; IDH1 R132H inh: 0.0

What do the screens show for `Cc1ccc(S(=O)(=O)N(C)C[C@H]2OCCCC[C@@H](C)Oc3ccc(NC(=O)Nc4ccc(F)cc4)cc3C(=O)N([C@@H](C)CO)C[C@@H]2C)cc1`?
KDM4C inh: 0.5; Pf Dd2 inh: inconclusive

How did C[C@@H]1CCCCO[C@H](CN(C)S(C)(=O)=O)[C@H](C)CN([C@@H](C)CO)C(=O)c2cc(NS(=O)(=O)c3ccc(F)cc3)ccc2O1 do in these assays?
KDM4C inh: -0.8; Pf Dd2 inh: -25.9

Results for COc1ccc2c3c([nH]c2c1)[C@H](CO)N(C(=O)C1CC1)CC31CCN(Cc2nccs2)CC1 ?
KDM4C inh: -0.9; Pf Dd2 inh: -51.0

How did C[C@H]1CN([C@@H](C)CO)S(=O)(=O)c2ccc(C#Cc3ccccc3)cc2O[C@@H]1CN(C)C(=O)Cc1ccccn1 do in these assays?
KDM4C inh: -4.4; Pf Dd2 inh: -78.1; IDH1 R132H inh: -0.3

How did COc1cccc(C#Cc2ccc([C@@H]3[C@@H](C#N)N(C(=O)C4CCCCC4)[C@H]3CO)cc2)c1 do in these assays?
KDM4C inh: -6.3; Pf Dd2 inh: -90.5*

Results for C[C@H]1CN([C@@H](C)CO)C(=O)c2c(c3ccccc3n2C)-c2ccccc2CO[C@H]1CN(C)Cc1ccc(Oc2ccccc2)cc1 ?
KDM4C inh: -0.5; Pf Dd2 inh: -83.5*

How did C[C@@H]1CN([C@H](C)CO)C(=O)c2cc(NC(=O)Nc3ccc4c(c3)OCO4)ccc2O[C@@H](C)CCCCO[C@@H]1CN(C)Cc1ccc(Cl)c(Cl)c1 do in these assays?
KDM4C inh: 0.6; Pf Dd2 inh: -87.8*

Screens: PubChem BioAssay, Broad Institute
